Reference: PMC10335114 (RSC Advances, 2023)

How the values were obtained:
Format in all cases: biochemical
h-NTPDase8 = biological target: T1, h-NTPDase8 (Homo sapiens, UniProt Q5MY95); test: h-NTPDase8 enzyme inhibition, malachite green assay; settings: for inhibition at 100 µM: read-out: h-NTPDase8 % inhibition ± S.D
T1 sequence (Q5MY95 1-495): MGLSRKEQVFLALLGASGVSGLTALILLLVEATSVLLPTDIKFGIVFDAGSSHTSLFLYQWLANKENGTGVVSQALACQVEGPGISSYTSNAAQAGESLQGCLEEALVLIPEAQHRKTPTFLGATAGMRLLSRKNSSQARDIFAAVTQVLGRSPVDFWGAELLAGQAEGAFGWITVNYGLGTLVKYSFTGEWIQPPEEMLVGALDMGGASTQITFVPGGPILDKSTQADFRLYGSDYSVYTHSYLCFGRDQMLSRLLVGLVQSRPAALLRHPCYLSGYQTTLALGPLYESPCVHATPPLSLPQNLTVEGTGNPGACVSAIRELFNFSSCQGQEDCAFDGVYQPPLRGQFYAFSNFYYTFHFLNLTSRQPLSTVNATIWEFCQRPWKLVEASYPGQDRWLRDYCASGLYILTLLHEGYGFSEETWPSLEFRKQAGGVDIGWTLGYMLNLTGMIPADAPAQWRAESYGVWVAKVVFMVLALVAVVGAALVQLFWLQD
Outline: (§1)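 Malachite green assay in 50 mM Tris-HCl, 5 mM CaCl2, pH 7.4. Test compound at 100 μM, in triplicate, incubated 10 min with enzyme: h-NTPDase1 12 ng, h-NTPDase2 37 ng, h-NTPDase3 43 ng, h-NTPDase8 63 ng. Plate read at 630 nm, then substrate (100 μM) added and incubated 15 min at 37 °C. Malachite green reagent added and reading taken up to 6 min.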

h-NTPDase1 = biological target: T2, h-NTPDase1 (Homo sapiens, UniProt P49961); test: h-NTPDase1 enzyme inhibition, malachite green assay; settings: for inhibition at 100 µM: read-out: h-NTPDase1 % inhibition ± S.D
T2 sequence (P49961 1-510): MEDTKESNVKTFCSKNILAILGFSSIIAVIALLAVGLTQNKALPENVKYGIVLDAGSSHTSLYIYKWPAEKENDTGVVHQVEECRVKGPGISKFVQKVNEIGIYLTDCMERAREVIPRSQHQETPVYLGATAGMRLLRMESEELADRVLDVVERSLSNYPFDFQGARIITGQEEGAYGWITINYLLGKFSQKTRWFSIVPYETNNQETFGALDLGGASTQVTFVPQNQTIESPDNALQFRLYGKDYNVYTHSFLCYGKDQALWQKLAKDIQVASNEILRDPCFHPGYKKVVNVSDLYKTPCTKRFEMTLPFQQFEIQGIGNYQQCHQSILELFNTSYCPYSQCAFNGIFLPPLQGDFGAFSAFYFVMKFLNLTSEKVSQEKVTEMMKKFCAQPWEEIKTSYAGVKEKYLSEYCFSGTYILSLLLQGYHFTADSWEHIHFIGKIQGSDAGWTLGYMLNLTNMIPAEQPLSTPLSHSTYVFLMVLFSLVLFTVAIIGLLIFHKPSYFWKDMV
Outline: as §1

h-NTPDase3 = biological target: T3, h-NTPDase3 (Homo sapiens, UniProt O75355); test: h-NTPDase3 enzyme inhibition, malachite green assay
T3 sequence (O75355 1-529): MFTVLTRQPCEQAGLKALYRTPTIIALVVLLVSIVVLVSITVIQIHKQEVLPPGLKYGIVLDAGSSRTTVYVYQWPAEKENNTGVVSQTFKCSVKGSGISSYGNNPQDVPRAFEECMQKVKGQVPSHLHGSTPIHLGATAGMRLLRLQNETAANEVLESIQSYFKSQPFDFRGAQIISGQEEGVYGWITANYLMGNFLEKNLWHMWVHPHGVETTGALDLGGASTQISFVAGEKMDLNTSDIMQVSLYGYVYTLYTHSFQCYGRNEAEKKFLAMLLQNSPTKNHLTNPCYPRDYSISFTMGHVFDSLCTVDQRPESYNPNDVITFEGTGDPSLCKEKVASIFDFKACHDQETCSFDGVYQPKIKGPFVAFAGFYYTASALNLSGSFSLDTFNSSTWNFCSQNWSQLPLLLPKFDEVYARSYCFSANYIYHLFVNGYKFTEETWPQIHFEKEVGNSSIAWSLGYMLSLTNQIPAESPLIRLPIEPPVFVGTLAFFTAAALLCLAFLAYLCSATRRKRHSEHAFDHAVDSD
Outline: as §1

h-NTPDase2 = biological target: T4, h-NTPDase2 (Homo sapiens, UniProt Q9Y5L3); test: h-NTPDase2 enzyme inhibition, malachite green assay; settings: for h-NTPDase2 IC50 ± SEM: triplicate, determined for compounds with over 50% inhibition at 100 μM; for inhibition at 100 µM: read-out: h-NTPDase2 % inhibition ± S.D
T4 sequence (Q9Y5L3 1-495): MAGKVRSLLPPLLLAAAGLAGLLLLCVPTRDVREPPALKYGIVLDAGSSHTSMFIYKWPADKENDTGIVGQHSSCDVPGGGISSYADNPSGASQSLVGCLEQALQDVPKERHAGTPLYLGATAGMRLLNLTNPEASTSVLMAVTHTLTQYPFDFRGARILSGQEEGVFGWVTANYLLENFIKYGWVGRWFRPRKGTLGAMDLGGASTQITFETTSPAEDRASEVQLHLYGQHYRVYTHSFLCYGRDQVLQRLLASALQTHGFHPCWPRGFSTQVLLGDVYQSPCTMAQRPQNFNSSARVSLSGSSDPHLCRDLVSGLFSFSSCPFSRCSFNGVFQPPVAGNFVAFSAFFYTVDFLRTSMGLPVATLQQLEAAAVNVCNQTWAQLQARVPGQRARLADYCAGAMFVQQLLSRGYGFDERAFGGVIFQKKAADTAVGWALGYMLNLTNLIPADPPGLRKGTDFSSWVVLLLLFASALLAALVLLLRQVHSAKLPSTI
Outline: as §1

| SMILES | inhibition at 100 µM (h-NTPDase8) [%] | IC50 (h-NTPDase1) [nM] | IC50 (h-NTPDase3) [nM] | IC50 (h-NTPDase2) [nM] | h-NTPDase2 IC50 ± SEM (h-NTPDase2) | IC50 (h-NTPDase8) [nM] | inhibition at 100 µM (h-NTPDase1) [%] | inhibition at 100 µM (h-NTPDase2) [%] | inhibition at 100 µM (h-NTPDase3; read-out: h-NTPDase3 % inhibition ± S.D) [%] |
| --- | --- | --- | --- | --- | --- | --- | --- | --- | --- |
| COc1ccc(NC(=O)c2cccc(S(=O)(=O)N3CCOCC3)c2)cc1 [3f, N-(4-methoxyphenyl)-3-(morpholinosulfonyl)benzamide] | 29 ± 4.5 | > 100000 | 6710 ± 40 | 270 ± 80 | sub-micromolar |  |  |  |  |
| O=C(NC1CC1)c1cc(S(=O)(=O)NC2CC2)ccc1Cl [4d, 2-chloro-N-cyclopropyl-5-(N-cyclopropylsulfamoyl)benzamide] |  |  | 200 ± 70 | 130 ± 10 | sub-micromolar | 2460 ± 90 | 36 ± 2.4 |  |  |
| O=C(c1cc(S(=O)(=O)Nc2ccc(Br)cc2)ccc1Cl)N1CCOCC1 [3i, N-(4-bromophenyl)-4-chloro-3-(morpholine-4-carbonyl)benzenesulfonamide] | 32 ± 3.5 | 2880 ± 130 | 720 ± 110 |  |  |  |  | 43 ± 1.4 |  |
| O=C(O)c1cc(S(=O)(=O)NC2CC2)ccc1Cl [2d, 2-chloro-5-(N-cyclopropylsulfamoyl)benzoic acid] |  |  |  |  |  | 280 ± 70 | 3 ± 1.2 | 19 ± 0.9 | 41 ± 1.4 |
| COc1ccc(NC(=O)c2cc(S(=O)(=O)NCc3ccccc3)ccc2Cl)cc1 [3j, 5-(N-benzylsulfamoyl)-2-chloro-N-(4-methoxyphenyl)benzamide] | 36 ± 1.7 |  | 3160 ± 120 | 290 ± 70 | sub-micromolar |  | 37 ± 1.3 |  |  |
| Cc1ccc(C(=O)Nc2ccc(S(=O)(=O)O)c3cc(S(=O)(=O)O)cc(S(=O)(=O)O)c23)cc1NC(=O)c1cccc(NC(=O)Nc2cccc(C(=O)Nc3cc(C(=O)Nc4ccc(S(=O)(=O)O)c5cc(S(=O)(=O)O)cc(S(=O)(=O)O)c45)ccc3C)c2)c1 [Suramin, reference compound] |  |  |  |  |  | 101000 ± 2340 |  |  |  |
